# Data from ChEMBL document CHEMBL1135836, “Cyclodextrin-derived host molecules as reversal agents for the neuromuscular blocker rocuronium bromide: synthesis and structure-activity relationships” (J Med Chem, 2002).
# What was measured:
# Type in all cases: functional
# Mus musculus [1] = species: Mus musculus; assay: In vitro reversal activity versus ~90% block by rocuronium in isolated mouse hemidiaphragm, expressed as % of maximum reversal at 18 uM conc.
# Cavia porcellus [2] = assay: In vivo reversal activity versus ~90% block by rocuronium in guinea pig, expressed as % of maximum reversal at 8 umol/kg conc.
# Summary of the method: (§1)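 Male Dunkin-Hartley guinea pigs (600-900 g) anaesthetized ip with pentobarbitone 10 mg/kg plus urethane 1000 mg/kg, tracheotomized and artificially ventilated. Continuous iv rocuronium bromide infusion (~10 nmol kg-1 min-1) raised until steady-state twitch block of 85-90%. Increasing single iv doses of reversal agent given by a separate catheter. Max reversal is peak twitch recovery versus preblock height at highest dose tested; means ± SEM, n ≥ 2 or single experiment.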
# Mus musculus [3] = species: Mus musculus; assay: In vitro reversal activity versus ~90% block by rocuronium in isolated mouse hemidiaphragm, expressed as effective conc.
# Cavia porcellus [4] = assay: In vivo reversal activity versus ~90% block by rocuronium in guinea pig
# Summary of the method: (§2)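 Male Dunkin-Hartley guinea pigs (600-900 g), anaesthetized ip with pentobarbitone 10 mg/kg plus urethane 1000 mg/kg, tracheotomized and ventilated. Continuous iv rocuronium infusion (~10 nmol kg-1 min-1) was raised to a steady 85-90% block. Increasing iv doses of agent were given cumulatively. ED50 = 50% recovery versus preblock twitch, by regression. Mean ± SEM of at least two experiments, or one.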
# Cavia porcellus [5] = assay: In vivo reversal activity versus ~90% block by rocuronium in guinea pig, expressed as % of maximum reversal at 2 umol/kg conc.; summary of the method: as §1
# Mus musculus [6] = species: Mus musculus; assay: In vitro reversal activity versus ~90% block by rocuronium in isolated mouse hemidiaphragm, expressed as % of maximum reversal at 7.2 uM conc.
# Cavia porcellus [7] = assay: In vivo reversal activity versus ~90% block by rocuronium in guinea pig, expressed as % of maximum reversal at 16 umol/kg conc.; summary of the method: as §1
# Mus musculus [8] = species: Mus musculus; assay: In vitro reversal activity versus ~90% block by rocuronium in isolated mouse hemidiaphragm, expressed as % of maximum reversal at 360 uM conc.
# Cavia porcellus [9] = assay: In vivo reversal activity versus ~90% block by rocuronium in guinea pig, expressed as % of maximum reversal at 15 umol/kg conc.; summary of the method: as §1
# Cavia porcellus [10] = assay: In vivo reversal activity versus ~90% block by rocuronium in guinea pig, expressed as % of maximum reversal at 31.8 umol/kg conc.; summary of the method: as §1
# Cavia porcellus [11] = assay: In vivo reversal activity versus ~90% block by rocuronium in guinea pig, expressed as % of maximum reversal at 0.3 umol/kg conc.; summary of the method: as §2
# Mus musculus [12] = species: Mus musculus; assay: In vitro reversal activity versus ~90% block by rocuronium in isolated mouse hemidiaphragm, expressed as % of maximum reversal at 5.4 uM conc.
# Mus musculus [13] = species: Mus musculus; assay: In vitro reversal activity versus ~90% block by rocuronium in isolated mouse hemidiaphragm, expressed as % of maximum reversal at 9 uM conc.
# Cavia porcellus [14] = assay: In vivo reversal activity versus ~90% block by rocuronium in guinea pig, expressed as % of maximum reversal at 3.6 umol/kg conc.; summary of the method: as §1
# Cavia porcellus [15] = assay: In vivo reversal activity versus ~90% block by rocuronium in guinea pig, expressed as % of maximum reversal at 1.6 umol/kg conc.; summary of the method: as §2
SMILES,EC50 (Mus musculus [3]),Max reversal (Mus musculus [1]),ED50 (Cavia porcellus [4]),Max reversal (Mus musculus [6]),other results
O=C([O-])Cc1cccc(SCC2O[C@@H]3O[C@@H]4C(CSc5cccc(CC(=O)[O-])c5)O[C@H](O[C@@H]5C(CSc6cccc(CC(=O)[O-])c6)O[C@H](O[C@@H]6C(CSc7cccc(CC(=O)[O-])c7)O[C@H](O[C@@H]7C(CSc8cccc(CC(=O)[O-])c8)O[C@H](O[C@@H]8C(CSc9cccc(CC(=O)[O-])c9)O[C@H](O[C@@H]9C(CSc%10cccc(CC(=O)[O-])c%10)O[C@H](O[C@@H]%10C(CSc%11cccc(CC(=O)[O-])c%11)O[C@H](O[C@H]2C(O)C3O)C(O)C%10O)C(O)C9O)C(O)C8O)C(O)C7O)C(O)C6O)C(O)C5O)C(O)C4O)c1.[Na+].[Na+].[Na+].[Na+].[Na+].[Na+].[Na+].[Na+] (stereo not given in full),1.7 µM,–,0.53 µmol/kg,99.1%,Max reversal (Cavia porcellus [5]): 104.6%
O=C([O-])CCSCC1O[C@@H]2O[C@@H]3C(CSCCC(=O)[O-])O[C@H](O[C@@H]4C(CSCCC(=O)[O-])O[C@H](O[C@@H]5C(CSCCC(=O)[O-])O[C@H](O[C@@H]6C(CSCCC(=O)[O-])O[C@H](O[C@@H]7C(CSCCC(=O)[O-])O[C@H](O[C@H]1C(O)C2O)C(O)C7O)C(O)C6O)C(O)C5O)C(O)C4O)C(O)C3O.[Na+].[Na+].[Na+].[Na+].[Na+].[Na+] (stereo not given in full),> 360 µM,–,> 16 µmol/kg,–,Max reversal (Cavia porcellus [7]): 3.2%; Max reversal (Mus musculus [8]): 0%
O=C([O-])CCc1ccc(SCC2O[C@@H]3O[C@@H]4C(CO)O[C@H](O[C@@H]5C(CO)O[C@H](O[C@@H]6C(CO)O[C@H](O[C@@H]7C(CO)O[C@H](O[C@@H]8C(CO)O[C@H](O[C@@H]9C(CO)O[C@H](O[C@@H]%10C(CO)O[C@H](O[C@H]2C(O)C3O)C(O)C%10O)C(O)C9O)C(O)C8O)C(O)C7O)C(O)C6O)C(O)C5O)C(O)C4O)cc1.[Na+] (stereo not given in full),32.8 µM,36.2%,3.33 µmol/kg,–,Max reversal (Cavia porcellus [10]): 93.8%
O=C([O-])CCc1cccc(SCC2O[C@@H]3O[C@@H]4C(CO)O[C@H](O[C@@H]5C(CO)O[C@H](O[C@@H]6C(CO)O[C@H](O[C@@H]7C(CO)O[C@H](O[C@@H]8C(CO)O[C@H](O[C@@H]9C(CO)O[C@H](O[C@@H]%10C(CO)O[C@H](O[C@H]2C(O)C3O)C(O)C%10O)C(O)C9O)C(O)C8O)C(O)C7O)C(O)C6O)C(O)C5O)C(O)C4O)c1.[Na+] (stereo not given in full),> 18 µM,3.9%,12.6 µmol/kg,–,Max reversal (Cavia porcellus [9]): 55.8%
OCCSCC1O[C@@H]2O[C@@H]3C(CSCCO)O[C@H](O[C@@H]4C(CSCCO)O[C@H](O[C@@H]5C(CSCCO)O[C@H](O[C@@H]6C(CSCCO)O[C@H](O[C@@H]7C(CSCCO)O[C@H](O[C@@H]8C(CSCCO)O[C@H](O[C@@H]9C(CSCCO)O[C@H](O[C@H]1C(O)C2O)C(O)C9O)C(O)C8O)C(O)C7O)C(O)C6O)C(O)C5O)C(O)C4O)C(O)C3O (stereo not given in full),4 µM,–,0.21 µmol/kg,86.4%,Max reversal (Cavia porcellus [5]): 95.8%
O=C([O-])CCCCSCC1O[C@@H]2O[C@@H]3C(CSCCCCC(=O)[O-])O[C@H](O[C@@H]4C(CSCCCCC(=O)[O-])O[C@H](O[C@@H]5C(CSCCCCC(=O)[O-])O[C@H](O[C@@H]6C(CSCCCCC(=O)[O-])O[C@H](O[C@@H]7C(CSCCCCC(=O)[O-])O[C@H](O[C@@H]8C(CSCCCCC(=O)[O-])O[C@H](O[C@@H]9C(CSCCCCC(=O)[O-])O[C@H](O[C@H]1C(O)C2O)C(O)C9O)C(O)C8O)C(O)C7O)C(O)C6O)C(O)C5O)C(O)C4O)C(O)C3O.[Na+].[Na+].[Na+].[Na+].[Na+].[Na+].[Na+].[Na+] (stereo not given in full),1.8 µM,–,0.07 µmol/kg,–,Max reversal (Cavia porcellus [11]): 99%; Max reversal (Mus musculus [12]): 98.9%
O=C([O-])c1ccccc1C(=O)NCCCSCC1O[C@@H]2O[C@@H]3C(CSCCCNC(=O)c4ccccc4C(=O)[O-])O[C@H](O[C@@H]4C(CSCCCNC(=O)c5ccccc5C(=O)[O-])O[C@H](O[C@@H]5C(CSCCCNC(=O)c6ccccc6C(=O)[O-])O[C@H](O[C@@H]6C(CSCCCNC(=O)c7ccccc7C(=O)[O-])O[C@H](O[C@@H]7C(CSCCCNC(=O)c8ccccc8C(=O)[O-])O[C@H](O[C@@H]8C(CSCCCNC(=O)c9ccccc9C(=O)[O-])O[C@H](O[C@@H]9C(CSCCCNC(=O)c%10ccccc%10C(=O)[O-])O[C@H](O[C@H]1C(O)C2O)C(O)C9O)C(O)C8O)C(O)C7O)C(O)C6O)C(O)C5O)C(O)C4O)C(O)C3O.[Na+].[Na+].[Na+].[Na+].[Na+].[Na+].[Na+].[Na+] (stereo not given in full),0.1 µM,–,0.27 µmol/kg,90.7%,Max reversal (Cavia porcellus [15]): 83%

# Further molecules by falling EC50 (Mus musculus [3]), results first:
EC50 (Mus musculus [3]),SMILES,Max reversal (Mus musculus [1]),ED50 (Cavia porcellus [4]),Max reversal (Mus musculus [6]),other results
20.3 µM,CC(C)(CSCC1O[C@@H]2O[C@@H]3C(CSCC(C)(C)C(=O)[O-])O[C@H](O[C@@H]4C(CSCC(C)(C)C(=O)[O-])O[C@H](O[C@@H]5C(CSCC(C)(C)C(=O)[O-])O[C@H](O[C@@H]6C(CSCC(C)(C)C(=O)[O-])O[C@H](O[C@@H]7C(CSCC(C)(C)C(=O)[O-])O[C@H](O[C@@H]8C(CSCC(C)(C)C(=O)[O-])O[C@H](O[C@@H]9C(CSCC(C)(C)C(=O)[O-])O[C@H](O[C@H]1C(O)C2O)C(O)C9O)C(O)C8O)C(O)C7O)C(O)C6O)C(O)C5O)C(O)C4O)C(O)C3O)C(=O)[O-].[Na+].[Na+].[Na+].[Na+].[Na+].[Na+].[Na+].[Na+] (stereo not given in full),47.6%,1.32 µmol/kg,–,Max reversal (Cavia porcellus [9]): 98.8%
9.5 µM,CC(CSCC1O[C@@H]2O[C@@H]3C(CSCC(C)C(=O)[O-])O[C@H](O[C@@H]4C(CSCC(C)C(=O)[O-])O[C@H](O[C@@H]5C(CSCC(C)C(=O)[O-])O[C@H](O[C@@H]6C(CSCC(C)C(=O)[O-])O[C@H](O[C@@H]7C(CSCC(C)C(=O)[O-])O[C@H](O[C@@H]8C(CSCC(C)C(=O)[O-])O[C@H](O[C@@H]9C(CSCC(C)C(=O)[O-])O[C@H](O[C@H]1C(O)C2O)C(O)C9O)C(O)C8O)C(O)C7O)C(O)C6O)C(O)C5O)C(O)C4O)C(O)C3O)C(=O)[O-].[Na+].[Na+].[Na+].[Na+].[Na+].[Na+].[Na+].[Na+] (stereo not given in full),77.5%,0.73 µmol/kg,–,Max reversal (Cavia porcellus [2]): 97.8%
4.1 µM,OCCCSCC1O[C@@H]2O[C@@H]3C(CSCCCO)O[C@H](O[C@@H]4C(CSCCCO)O[C@H](O[C@@H]5C(CSCCCO)O[C@H](O[C@@H]6C(CSCCCO)O[C@H](O[C@@H]7C(CSCCCO)O[C@H](O[C@@H]8C(CSCCCO)O[C@H](O[C@@H]9C(CSCCCO)O[C@H](O[C@H]1C(O)C2O)C(O)C9O)C(O)C8O)C(O)C7O)C(O)C6O)C(O)C5O)C(O)C4O)C(O)C3O (stereo not given in full),–,0.52 µmol/kg,–,Max reversal (Mus musculus [13]): 96.5%; Max reversal (Cavia porcellus [14]): 98.3%
